# An excerpt weighted towards active compounds, which were near 9.6% of everything screened.
# TNAP inh noacc = human TNAP enzyme inhibitors, primary screen, biochemical, luminescent, no phosphate acceptor, uHTS | purified TNAP, CDP-star luminescence, 30 min | inhibition, % at 20 µM | hit rate 0.26% among 200,000 | AID 1012, 2008;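 active means tissue-nonspecific alkaline phosphatase inhibition above about 50% at 20 µM in the single-dose screen, limit read from the data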;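 further: 0% = DMSO negative control and 100% = EDTA positive control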
# Target sequence (P05186 whole entry, looked up): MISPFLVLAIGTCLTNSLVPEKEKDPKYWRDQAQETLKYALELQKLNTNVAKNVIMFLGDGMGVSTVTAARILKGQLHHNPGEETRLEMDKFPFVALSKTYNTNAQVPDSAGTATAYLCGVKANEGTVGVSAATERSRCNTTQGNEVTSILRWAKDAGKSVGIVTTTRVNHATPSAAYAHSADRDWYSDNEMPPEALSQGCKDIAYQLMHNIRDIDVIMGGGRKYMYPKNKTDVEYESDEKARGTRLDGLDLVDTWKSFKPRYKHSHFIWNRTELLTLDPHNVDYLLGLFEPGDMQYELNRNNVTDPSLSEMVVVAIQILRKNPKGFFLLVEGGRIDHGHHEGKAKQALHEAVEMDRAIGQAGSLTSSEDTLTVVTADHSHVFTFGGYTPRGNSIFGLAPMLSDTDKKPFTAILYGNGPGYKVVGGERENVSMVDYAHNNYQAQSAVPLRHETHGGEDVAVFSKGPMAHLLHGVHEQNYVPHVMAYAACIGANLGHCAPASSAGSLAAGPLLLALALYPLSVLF
# L major viab = Leishmania major promastigote growth inhibition, primary screen; Leishmania major promastigotes, resazurin fluorescence viability; inhibition, % at 10 µM; hit rate 9% among 200,000; in the data active means inhibition above about 50%;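 further: promastigotes grown with compound for 44 hours at 28 °C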
# HCT116 bCat-KO = primary screen for growth suppressors in beta-catenin knockout HCT116 cells (colon tumor, human); HCT116 beta-catenin knockout viability, CellTiter-Glo, 60 h; hits give low values; viability, % at 10 µM; hit rate 1.5% among 140,000;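 active means viability at or under a set limit, the compound median less 4 SD, cut at about 6% in these data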;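 further: 0% = Hyamine 1622 control at 20 µM and 100% = untreated cell control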
# TNAP inh hiacc = human TNAP enzyme inhibitors, primary screen, biochemical, luminescent, high phosphate acceptor level, uHTS. Alkaline phosphatase, tissue-nonspecific isozyme (Homo sapiens), P05186. purified TNAP, CDP-star luminescence, 1 M DEA. inhibition, % at 20 µM. hit rate 0.03% among 200,000;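 active means over 50% inhibition of tissue-nonspecific alkaline phosphatase at 20 µM in the single-dose screen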;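 further: plate controls were DMSO wells for no effect and EDTA-quenched wells as full inhibition for full effect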
# HCT116 PTEN-null = growth suppression of PTEN-null HCT116, primary screen, cell-based, CellTiter-Glo; HCT116 PTEN-null viability, 60 h; hits give low values; viability, % at 10 µM; hit rate 1.2% among 140,000;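 active means viability at or below a set limit, 4 SD under the median of all tested compounds, cut at about 3.7% in these data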;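 further: PTEN knockout HCT116 line with beta catenin targeted HCT116 as companion control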
# TNAP act hi DEA = TNAP activators at high phosphate acceptor level, primary screen, biochemical, luminescence, uHTS; Alkaline phosphatase, tissue-nonspecific isozyme (Homo sapiens), P05186; purified TNAP, CDP-star luminescence, 1 M DEA, 30 min; hits give high values; 0 = EDTA background, 1 = DMSO-only activity; 200,000 tested, under 10 active; activation factor at 20 µM;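 active means activation factor at least 2 at 20 µM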
#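 Control set: EDTA negative control, DMSO positive control / Assay system: human TNAP / Quantity: TNAP 1/800 final / Evaluation: TNAP activation factor scaled between EDTA and DMSO control wells / Measured by: luminescent substrate turnover signal / Compound dosing: one dose, 20 µM / Times: 30 min enzyme reaction at room temperature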
# * hit, by the source's call; / = no result shown.
SMILES,TNAP inh noacc,L major viab,HCT116 bCat-KO,TNAP inh hiacc,HCT116 PTEN-null,TNAP act hi DEA
Cc1csc(NC(=O)[C@@H](NC(=O)c2ccccc2)C(C)C)n1,-10,4,101,-5,100,1.1
NC(=O)C1CCN(CCC(=O)Nc2ccc(Br)cc2)CC1,-6,-1,100,-6,92,1.1
O=C(Cc1ccccc1)Nc1ccccc1Oc1ccccc1,-21,-8,80,0,90,1
COc1cccc(CSc2nc3cc4c(cc3cc2C)OCCO4)c1,-18,57*,73,-4,65,1
CCN1CCN(c2c(Cl)cccc2NC(=O)c2ccc([N+](=O)[O-])cc2)CC1,-8,9,/,-2,/,1
CCCCNC(=O)CCC(=O)Nc1ccc2nc(N3CCN(C)CC3)cc(C)c2c1,3,1,/,-1,/,1
N=c1c2c(-c3ccccc3)c(-c3ccccc3)n(Cc3ccco3)c2ncn1CCCn1ccnc1,-166,100*,2.2*,-6,2.1*,1.1
O=C(CSc1nnc(-c2cccs2)n1-c1cccc(Cl)c1)c1cccc2c1OCCO2,-17,8,100,-3,99,1
CC(C)NC(=O)COC(=O)CNC(=O)c1cc(Cl)cc([N+](=O)[O-])c1,-12,-12,92,-1,105,1
CCOC(=O)c1ccc(NC(=S)N(CCCN2CCCC2)Cc2cccs2)cc1,-10,82*,/,-4,/,1
CCCCC(O)(CCCC)C(=O)NN(C(=O)OC)c1ccccc1,-6,-1,83,-1,75,1
Cc1cccc(-n2cc(CNCCN3CCOC3=O)c(-c3cccc(F)c3)n2)c1,-12,11,/,-6,/,1.1
O=C(COc1ccccc1)NCC(=O)Nc1cccc2ccccc12,2,-5,86,2,90,1
O=C(CCl)N1N=C(c2ccco2)CC1c1cccs1 (stereo not given),1,90*,3.2*,4,1.9*,1
Cc1ccc(S(=O)(=O)Nc2cc3c(C(=O)Nc4ccccc4)c(C)oc3c3ccccc23)cc1,-3,61*,78,2,77,1
Cc1ccc2c(c1)c1c(n2CC(O)Cn2c(C)nc3ccccc32)C(=O)CCC1 (stereo not given),-2,21,36,-2,42,1
OC(COc1ccccc1)CN1CCN(Cc2ccc3c(c2)OCO3)CC1 (stereo not given),-8,85*,/,-5,/,1
Brc1ccccc1OCCCCCN1CCOCC1,-1,93*,/,-6,/,1.1
CCOC(=O)C1CCCN(Cc2ccc3c(c2)OCO3)C1 (stereo not given),-13,92*,98,-5,87,1
Cc1ccc(S(=O)(=O)c2c(N)n(CCC(C)C)c3nc4ccccc4nc23)cc1,-9,69*,8,-5,2.6*,1
Cc1cccc(NCCC(=O)c2ccc([N+](=O)[O-])cc2)c1C,-6,93*,/,-5,/,1
O=[N+]([O-])c1cc(Br)c(O)c(C=Nc2ccc(N3CCOCC3)cc2)c1,0,3,/,14,/,0.9
O=C(Nc1nnc(-c2ccco2)s1)C1CCCCC1,5,-5,97,-3,89,1
CCN1CCN(c2cc(C)c3cc(NC(=O)c4ccc5c(c4)OCO5)ccc3n2)CC1,-8,100*,12,-1,35,1
CCOC(=O)NC(c1ccc(C(C)C)cc1)C(Cl)(Cl)Cl (stereo not given),-9,26,31,-5,49,1
SMILES,TNAP inh noacc,L major viab,HCT116 bCat-KO,TNAP inh hiacc,HCT116 PTEN-null,TNAP act hi DEA
CCS(=O)(=O)N1Cc2ccccc2CC1C(=O)Nc1nc2ccc(C)cc2s1 (stereo not given),-10,92*,86,6,63,0.9
O=Cc1cn[nH]c1-c1ccccc1,75*,-6,/,-3,/,1
C=CCNc1nc(Cl)nc(Nc2ccc([N+](=O)[O-])cc2)n1,-11,-1,/,-4,/,1
Cc1nc2c(-c3ccccc3)c(C)nn2c(N)c1-c1ccccc1,-4,100*,79,-3,72,1
COc1cccc(C2CC(c3ccccc3)Nc3nc(N)nn32)c1 (stereo not given),-11,-10,/,-6,/,1.1
Cc1nc2ccc(NC(=O)c3cccc(S(=O)(=O)N(C)c4ccccc4)c3)cc2s1,-14,99*,27,-4,26,1
CN(c1ccccc1)S(=O)(=O)c1ccc(Cl)c(C(=O)NC2=NCCS2)c1,2,7,/,0,/,1
CC(=O)c1ccc(OCc2cc([N+](=O)[O-])cc3c2OCOC3)cc1,-6,75*,/,-5,/,1.1
Nc1cc(C(=O)O)ccc1Sc1ccccc1C(=O)O,-3,-7,/,-1,/,1
O=C(/C=C/c1ccc(Cl)cc1Cl)c1ccc[nH]1,-10,27,/,-5,/,1
COC(=O)c1cc(-c2ccc(Cl)cc2Cl)n[nH]1,81*,-4,/,2,/,1
CCc1ccc2c(c1)C1(NN=C(c3ccc(C)cc3)S1)C(=O)N2 (stereo not given),45,99*,1.4*,34,1.7*,0.7
CC(=O)Nc1ccc(C(=O)OCC(=O)NC2CCCCCCC2)cc1,-11,-6,/,-1,/,1
COc1ccc2cc3cc(C(=O)NCc4ccco4)oc3nc2c1,0,60*,91,-5,85,1.1
COc1cccc(C(=O)N2CCN(CCCc3ccccc3)CC2)c1OC,-4,93*,84,0,78,1
Cc1nc(SCC(=O)Nc2cc(Cl)ccc2[N+](=O)[O-])nc(C)c1C,-2,-3,84,4,95,1
CCNS(=O)(=O)c1ccc(CCC(=O)NCc2ccccc2)cc1,-8,-3,/,0,/,1
COc1ccc(C2(C)NC(=O)N(CC(=O)Nc3ccc(-c4nc5ccc(C)cc5s4)cc3)C2=O)cc1 (stereo not given),-9,30,/,-3,/,1

# Source: PubChem
